Data reported in ChEMBL document CHEMBL4145462, “Nitrogen-containing ecdysteroid derivatives vs. multi-drug resistance in cancer: Preparation and antitumor activity of oximes, oxime ethers and a lactam” (Eur J Med Chem, 2018).
pIC50: −log10 of the molar value.

How the values were obtained:
HeLa = experiment: Antiproliferative activity against human HeLa cells after 72 hrs by MTT assay; assay type: functional, cell-based
Outline: (§1)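 Cells grown in MEM with 10% FCS, 1% non-essential amino acids and 1% penicillin-streptomycin. Seeded at 5000 cells/well, exposed to 0.1–30.0 µM compound for 72 h. MTT (5 mg/ml solution) was then added for 4 h, formazan dissolved in DMSO, and absorbance read at 545 nm. Cisplatin served as positive control. IC50 came from sigmoidal dose–response fits (log inhibitor vs normalized response, variable slope).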

MCF7 = experiment: Antiproliferative activity against human MCF7 cells after 72 hrs by MTT assay; assay type: functional, cell-based; conditions: MCF7, 72 h; outline: as §1
[1] = Cytotoxicity against mouse L5178 cells after 48 hrs by MTT assay; assay type: functional, cell-based; conditions: L5178, 48 h
Outline: (§2)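 Parental mouse lymphoma L5178 and the MDR line made by pHa MDR1/A retrovirus transfection, selected with 60 µg/L colchicine. Grown in McCoy's 5A with horse serum at 37°C, 5% CO2. 5 x 10^4 cells/well, serial compound dilutions, 48 h. MTT added to 0.5 mg/mL final for 4 h, then 10% SDS in 0.01 M HCl overnight, OD read at 540 and 630 nm. IC50 taken as median cytotoxic activity (Dm) from control lanes of checkerboard plates, n=2.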

[2] = Cytotoxicity against mouse L5178 cells expressing human ABCB1 after 48 hrs by MTT assay; assay type: functional, cell-based; conditions: L5178, 48 h; outline: as §2
ABCB1 (P-glycoprotein) = ABCB1 (P-glycoprotein) (Homo sapiens, UniProt P08183); experiment: Inhibition of human ABCB1 expressed in mouse L5178 cells assessed as increase in rhodamine-123 accumulation at 20 uM after 10 mins by flow cytometric analysis relative to control; assay type: cell-based; conditions: mouse L5178 cells expressing human ABCB1, probe rhodamine-123
Outline: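 Cells at 2 × 10^6/mL were preincubated 10 min with compound. Rhodamine 123 then added to 5.2 µM final, 20 min at 37 °C. Cells washed twice in PBS, resuspended and read by flow cytometry. Percent inhibition was scaled between MDR-cell accumulation (0%) and parental L5178 accumulation (100%). Controls: 100 nM tariquidar (positive) and 2% DMSO (negative).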

[3] = Synergistic cytotoxicity against mouse L5178 cells expressing human ABCB1 assessed as combination index at ED50 using 15:1 test compound to doxorubicin ratio after 48 hrs by MTT-based checkerboard microplate method; assay type: functional
Outline: (§3)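 Checkerboard microplate combinations of compound with doxorubicin at constant molar ratios. 5 × 10^4 cells/well in McCoy's 5A, 48 h at 37°C, 5% CO2. MTT added to 0.5 mg/mL final for 4 h, SDS/HCl overnight, OD read at 540 and 630 nm. Combination indices derived per ratio for 50%, 75% and 90% growth inhibition by median-effect analysis.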

[4] = Synergistic cytotoxicity against mouse L5178 cells assessed as combination index at ED75 using 150:1 test compound to doxorubicin ratio after 48 hrs by MTT-based checkerboard microplate method; assay type: functional; outline: as §3
[5] = Synergistic cytotoxicity against mouse L5178 cells assessed as combination index at ED90 using 150:1 test compound to doxorubicin ratio after 48 hrs by MTT-based checkerboard microplate method; assay type: functional; outline: as §3
[6] = Synergistic cytotoxicity against mouse L5178 cells expressing human ABCB1 assessed as combination index at ED75 using 15:1 test compound to doxorubicin ratio after 48 hrs by MTT-based checkerboard microplate method; assay type: functional; outline: as §3
[7] = Synergistic cytotoxicity against mouse L5178 cells expressing human ABCB1 assessed as combination index at ED90 using 15:1 test compound to doxorubicin ratio after 48 hrs by MTT-based checkerboard microplate method; assay type: functional; outline: as §3
[8] = Synergistic cytotoxicity against mouse L5178 cells expressing human ABCB1 assessed as combination index at ED50 using 30:1 test compound to doxorubicin ratio after 48 hrs by MTT-based checkerboard microplate method; assay type: functional; outline: as §3
[9] = Synergistic cytotoxicity against mouse L5178 cells expressing human ABCB1 assessed as combination index at ED75 using 30:1 test compound to doxorubicin ratio after 48 hrs by MTT-based checkerboard microplate method; assay type: functional; outline: as §3
[10] = Synergistic cytotoxicity against mouse L5178 cells expressing human ABCB1 assessed as combination index at ED90 using 30:1 test compound to doxorubicin ratio after 48 hrs by MTT-based checkerboard microplate method; assay type: functional; outline: as §3
[11] = Synergistic cytotoxicity against mouse L5178 cells expressing human ABCB1 assessed as combination index at ED50 using 7.5:1 test compound to doxorubicin ratio after 48 hrs by MTT-based checkerboard microplate method; assay type: functional; outline: as §3
[12] = Synergistic cytotoxicity against mouse L5178 cells expressing human ABCB1 assessed as combination index at ED75 using 7.5:1 test compound to doxorubicin ratio after 48 hrs by MTT-based checkerboard microplate method; assay type: functional; outline: as §3
[13] = Synergistic cytotoxicity against mouse L5178 cells expressing human ABCB1 assessed as combination index at ED90 using 7.5:1 test compound to doxorubicin ratio after 48 hrs by MTT-based checkerboard microplate method; assay type: functional; outline: as §3
[14] = Synergistic cytotoxicity against mouse L5178 cells assessed as combination index at ED50 using 37.5:1 test compound to doxorubicin ratio after 48 hrs by MTT-based checkerboard microplate method; assay type: functional; outline: as §3
[15] = Synergistic cytotoxicity against mouse L5178 cells expressing human ABCB1 assessed as combination index at ED50 using 3.75:1 test compound to doxorubicin ratio after 48 hrs by MTT-based checkerboard microplate method; assay type: functional; outline: as §3
[16] = Synergistic cytotoxicity against mouse L5178 cells expressing human ABCB1 assessed as combination index at ED75 using 3.75:1 test compound to doxorubicin ratio after 48 hrs by MTT-based checkerboard microplate method; assay type: functional; outline: as §3
[17] = Synergistic cytotoxicity against mouse L5178 cells expressing human ABCB1 assessed as combination index at ED90 using 3.75:1 test compound to doxorubicin ratio after 48 hrs by MTT-based checkerboard microplate method; assay type: functional; outline: as §3
[18] = Synergistic cytotoxicity against mouse L5178 cells expressing human ABCB1 assessed as combination index at ED50 using 60:1 test compound to doxorubicin ratio after 48 hrs by MTT-based checkerboard microplate method; assay type: functional; outline: as §3
[19] = Synergistic cytotoxicity against mouse L5178 cells expressing human ABCB1 assessed as combination index at ED75 using 60:1 test compound to doxorubicin ratio after 48 hrs by MTT-based checkerboard microplate method; assay type: functional; outline: as §3
[20] = Synergistic cytotoxicity against mouse L5178 cells expressing human ABCB1 assessed as combination index at ED90 using 60:1 test compound to doxorubicin ratio after 48 hrs by MTT-based checkerboard microplate method; assay type: functional; outline: as §3
[21] = Synergistic cytotoxicity against mouse L5178 cells assessed as combination index at ED50 using 300:1 test compound to doxorubicin ratio after 48 hrs by MTT-based checkerboard microplate method; assay type: functional; outline: as §3
[22] = Synergistic cytotoxicity against mouse L5178 cells assessed as combination index at ED75 using 300:1 test compound to doxorubicin ratio after 48 hrs by MTT-based checkerboard microplate method; assay type: functional; outline: as §3
[23] = Synergistic cytotoxicity against mouse L5178 cells assessed as combination index at ED90 using 300:1 test compound to doxorubicin ratio after 48 hrs by MTT-based checkerboard microplate method; assay type: functional; outline: as §3
[24] = Synergistic cytotoxicity against mouse L5178 cells assessed as combination index at ED75 using 600:1 test compound to doxorubicin ratio after 48 hrs by MTT-based checkerboard microplate method; assay type: functional; outline: as §3

ABCB1 (P-glycoprotein), sequence (P08183 whole entry): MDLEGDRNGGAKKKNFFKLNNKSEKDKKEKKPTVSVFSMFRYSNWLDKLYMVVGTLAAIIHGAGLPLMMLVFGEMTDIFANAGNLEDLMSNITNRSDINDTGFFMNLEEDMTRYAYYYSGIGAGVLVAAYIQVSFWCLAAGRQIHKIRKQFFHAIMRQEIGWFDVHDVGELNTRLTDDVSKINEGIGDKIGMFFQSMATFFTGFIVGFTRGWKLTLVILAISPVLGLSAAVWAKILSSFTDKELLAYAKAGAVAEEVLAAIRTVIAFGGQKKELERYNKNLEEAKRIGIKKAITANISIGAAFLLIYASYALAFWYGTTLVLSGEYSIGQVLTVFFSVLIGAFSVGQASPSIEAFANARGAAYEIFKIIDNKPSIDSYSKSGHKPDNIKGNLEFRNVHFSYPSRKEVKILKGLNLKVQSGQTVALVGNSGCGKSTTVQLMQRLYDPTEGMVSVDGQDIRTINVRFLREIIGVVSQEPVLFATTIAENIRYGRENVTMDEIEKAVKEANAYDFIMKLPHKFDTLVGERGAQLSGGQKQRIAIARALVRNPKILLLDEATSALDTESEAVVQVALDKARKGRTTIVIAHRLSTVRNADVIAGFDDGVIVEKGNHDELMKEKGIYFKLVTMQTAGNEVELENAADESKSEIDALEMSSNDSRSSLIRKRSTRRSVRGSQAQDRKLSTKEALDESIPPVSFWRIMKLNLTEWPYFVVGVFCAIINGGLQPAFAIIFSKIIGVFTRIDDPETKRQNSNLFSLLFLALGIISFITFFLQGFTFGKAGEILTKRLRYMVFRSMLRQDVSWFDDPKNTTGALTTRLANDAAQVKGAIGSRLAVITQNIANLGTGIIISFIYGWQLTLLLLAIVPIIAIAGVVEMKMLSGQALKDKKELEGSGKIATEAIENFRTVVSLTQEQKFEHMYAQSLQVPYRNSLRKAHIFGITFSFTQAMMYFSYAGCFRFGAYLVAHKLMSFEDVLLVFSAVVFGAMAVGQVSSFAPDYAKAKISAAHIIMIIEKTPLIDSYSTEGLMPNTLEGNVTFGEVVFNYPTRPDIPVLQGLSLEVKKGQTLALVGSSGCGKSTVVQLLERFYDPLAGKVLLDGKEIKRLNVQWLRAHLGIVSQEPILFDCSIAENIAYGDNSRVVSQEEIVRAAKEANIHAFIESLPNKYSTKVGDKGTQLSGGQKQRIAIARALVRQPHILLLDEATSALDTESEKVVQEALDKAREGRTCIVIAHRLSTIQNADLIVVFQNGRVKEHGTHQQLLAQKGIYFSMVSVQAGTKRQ

Row | Compound | pIC50 (HeLa) | pIC50 (MCF7) | pIC50 [1] | pIC50 [2] | inhibition at 10 min, 20 µM (ABCB1 (P-glycoprotein)) | CI [3] | CI [4] | CI [5] | CI [6] | CI [7] | CI [8] | CI [9] | CI [10] | CI [11] | CI [12] | CI [13] | CI [14] | CI [15] | CI [16] | CI [17] | also measured
1 | C=CCO/N=C1/C=C2C3=CC[C@H]([C@@]4(C)OC(C)(C)O[C@@H]4CCC(C)(C)O)[C@@]3(C)CC[C@@H]2[C@@]2(C)C[C@@H]3OC(C)(C)O[C@@H]3C[C@@H]12 | < 4.52 | 4.62 | 4.26 | 4.28 | 103% | 0.5 | 0.63 | 0.8 | 0.22 | 0.22 | 0.32 | 0.32 | 0.34 | 0.22 | 0.17 | 0.15 | 0.46 | 0.25 | 0.15 | 0.11 | CI [18]: 0.41; CI [19]: 0.39; CI [20]: 0.39; CI [21]: 0.73; CI [22]: 0.88; CI [23]: 1.07; CI [24]: 0.99
2 | CCO/N=C1/C=C2[C@H](CC[C@]3(C)[C@@H]([C@@]4(C)OC(C)(C)O[C@@H]4CCC(C)(C)O)CC[C@@]23O)[C@@]2(C)C[C@@H]3OC(C)(C)O[C@@H]3C[C@@H]12 | 4.54 | 4.88 | 4.43 | 4.38 | 75% | 0.62 | 0.67 | 0.73 | 0.17 | 0.19 | 0.23 | 0.23 | 0.26 | 0.19 | 0.16 | 0.17 | 0.63 | 0.27 | 0.16 | 0.13 | CI [21]: 0.8; CI [22]: 0.88; CI [23]: 0.98; CI [24]: 0.83
3 | C=CCO/N=C1/C=C2[C@H](CC[C@]3(C)[C@@H]([C@@]4(C)OC(C)(C)O[C@@H]4CCC(C)(C)O)CC[C@@]23O)[C@@]2(C)C[C@@H]3OC(C)(C)O[C@@H]3C[C@@H]12 | 4.76 | 4.76 | 4.44 | 4.31 | 81.8% | 0.17 | 0.99 | 1.31 | 0.16 | 0.17 | 0.21 | 0.22 | 0.25 | 0.2 | 0.19 | 0.19 | 1.08 | 0.23 | 0.19 | 0.16 | CI [18]: 0.31; CI [19]: 0.32; CI [20]: 0.35; CI [21]: 0.93; CI [22]: 1.18; CI [23]: 1.55
4 | CCO/N=C1/C=C2C3=CC[C@H]([C@@]4(C)OC(C)(C)O[C@@H]4CCC(C)(C)O)[C@@]3(C)CC[C@@H]2[C@@]2(C)C[C@@H]3OC(C)(C)O[C@@H]3C[C@@H]12 | 4.52 | 4.71 | 4.27 | 4.23 | 108% | 0.42 | 0.48 | 0.56 | 0.18 | 0.18 | 0.22 | 0.2 | 0.2 | 0.21 | 0.14 | 0.11 | 0.72 | 0.25 | 0.14 | 0.1 | CI [18]: 0.36; CI [19]: 0.36; CI [20]: 0.37; CI [21]: 0.59; CI [22]: 0.66; CI [23]: 0.74; CI [24]: 1.1
